# Experimental data as given in ChEMBL document CHEMBL1121991, “4-Aroyl-1,3-dihydro-2H-imidazol-2-ones, a new class of cardiotonic agents” (1982).
# Tests used:
# Canis familiaris [1] = experiment: Pharmacological activity for heart rate +15% in anesthetized dog was determined after intravenous administration; assay type: functional, Canis lupus familiaris
# Method in brief: (§1)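 Anesthetized dogs; contractile force recorded by a left-ventricular Walton-Brodie strain gauge arch, heart rate from lead II EKG, plus blood pressure. Stabilized at least 30 min, then at least three iv doses given, one compound per animal, with return to basal between doses. Doses for +30% force, +15% rate and −20% BP were extrapolated from dose-response curves; geometric mean where repeated.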
# Canis familiaris [2] = experiment: Pharmacological activity for Blood pressure, -20% in anesthetized dog was determined after intravenous administration; assay type: functional, Canis lupus familiaris; method in brief: as §1
# Canis familiaris [3] = experiment: Pharmacological activity for Contractile force, +30% in anesthetized dog was determined after intravenous administration; assay type: functional, Canis lupus familiaris; method in brief: as §1
# Canis familiaris [4] = experiment: The change in mean arterial blood pressure was determined after 0.1 ug/kg iv administration in dog.; assay type: functional, Canis lupus familiaris
# Method in brief: (§2)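 Anesthetized dogs: a Walton-Brodie strain gauge arch sutured to the left ventricle recorded contractile force, and blood pressure was recorded, after at least 30 min stabilization. Isoproterenol 0.1 μg/kg iv was given to controls or to dogs pretreated with propranolol 0.5 mg/kg iv. The value is the % change from pre-dose control; N = 6 per group; means ± SE; Student's t test.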
# Canis familiaris [5] = experiment: The change in cardiac contractile force was determined after 0.1 ug/kg iv administration in dog.; assay type: functional, Canis lupus familiaris, Heart; method in brief: as §2
# Canis familiaris [6] = experiment: The heart rate was determined after 1.0 mg/kg administration with 20 mg/kg pentobarbital in the dog heart-lung preparation.; assay type: functional, Canis lupus familiaris
# Method in brief: (§3)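 Isolated dog heart-lung preparation from mongrel dogs of either sex (11–19 kg), anesthetized with sodium pentobarbital 35 mg/kg iv. A strain gauge arch on the right ventricle recorded contractile force, EKG lead II gave heart rate, a left atrial cannula and transducer gave LAP, and an extracorporeal flow meter gave aortic flow. Failure was induced by adding pentobarbital to the blood reservoir, then compound was added to the reservoir; readings at 10 min. Five preparations; means ± SE; ANOVA.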
# Canis familiaris [7] = experiment: The cardiac contractile force was determined after 1.0 mg/kg administration with 20 mg/kg pentobarbital in the dog heart-lung preparation.; assay type: functional, Canis lupus familiaris; method in brief: as §3
# Canis familiaris [8] = experiment: The left atrial pressure was determined after 1.0 mg/kg administration with 20 mg/kg pentobarbital in the dog heart-lung preparation.; assay type: functional, Canis lupus familiaris, Cardiac atrium; method in brief: as §3
# Canis familiaris [9] = experiment: The cardiac output was determined after 1.0 mg/kg administration with 20 mg/kg pentobarbital in the dog heart-lung preparation.; assay type: functional, Canis lupus familiaris; method in brief: as §3
# Canis familiaris [10] = experiment: The stroke work was determined after 1.0 mg/kg administration with 20 mg/kg pentobarbital in the dog heart-lung preparation.; assay type: functional, Canis lupus familiaris; method in brief: as §3
# Canis familiaris [11] = experiment: The stroke volume was determined after 1.0 mg/kg administration with 20 mg/kg pentobarbital in the dog heart-lung preparation.; assay type: functional, Canis lupus familiaris; method in brief: as §3
SMILES,Equieffective dose (Canis familiaris [1]),Equieffective dose (Canis familiaris [2]),Equieffective dose (Canis familiaris [3]),further results
CCc1[nH]c(O)nc1C(=O)c1ccc(SC)cc1,0.54 mg/kg,0.28 mg/kg,0.07 mg/kg,
Cc1[nH]c(O)nc1C(=O)c1ccc(O)cc1,1.3 mg/kg,2.6 mg/kg,0.25 mg/kg,
COc1ccc(C(=O)c2c(C)n(C)c(=O)n2C)cc1,>10 mg/kg,2.6 mg/kg,4.7 mg/kg,
Cc1[nH]c(O)nc1C(=O)c1ccc(Cl)c(Cl)c1,4 mg/kg,2.1 mg/kg,0.7 mg/kg,
Cc1[nH]c(O)nc1C(=O)c1cccs1,5.4 mg/kg,2.5 mg/kg,0.28 mg/kg,
O=C(c1c[nH]c(O)n1)c1cccs1,>10 mg/kg,3.7 mg/kg,0.72 mg/kg,
Cc1[nH]c(O)nc1C(=O)c1ccccc1O,>10 mg/kg,4.5 mg/kg,3.28 mg/kg,
COc1ccc(C(=O)c2nc(O)n(C)c2C)cc1,>10 mg/kg,>10 mg/kg,>10 mg/kg,
COc1ccc(C(=O)c2[nH]c(O)nc2C)cc1OC,1.05 mg/kg,2 mg/kg,0.4 mg/kg,
Cc1nc(O)[nH]c1C(=O)c1ccc(N(C)C)cc1,2.2 mg/kg,>3 mg/kg,0.36 mg/kg,
Cc1[nH]c(O)nc1C(=O)c1ccc(N2CCCC2)cc1,8.5 mg/kg,4.5 mg/kg,>10 mg/kg,
Cc1[nH]c(O)nc1C(=O)c1ccccc1,1.55 mg/kg,2.55 mg/kg,0.23 mg/kg,
CC(=O)n1c(C)c(C(=O)c2ccccc2)n(C(C)=O)c1=O,>10 mg/kg,6.5 mg/kg,3 mg/kg,
Cc1[nH]c(O)nc1C(=O)c1ccc(N2CCOCC2)cc1,>10 mg/kg,6.4 mg/kg,1.2 mg/kg,
O=C(c1ccccc1)c1c[nH]c(O)n1,4 mg/kg,4.4 mg/kg,3.91 mg/kg,
Cc1[nH]c(O)nc1C(=O)c1ccc(N2CCCCC2)cc1,>10 mg/kg,>10 mg/kg,>10 mg/kg,
CCc1[nH]c(O)nc1C(=O)c1ccc(OC)c(OC)c1,>3 mg/kg,2.35 mg/kg,0.18 mg/kg,

SMILES,Equieffective dose (Canis familiaris [1]),Equieffective dose (Canis familiaris [2]),Equieffective dose (Canis familiaris [3]),further results
CCc1[nH]c(O)nc1C(=O)c1ccc(OC)cc1,0.23 mg/kg,0.62 mg/kg,0.15 mg/kg,
Cc1[nH]c(O)nc1C(=O)c1ccc(Cl)cc1,4 mg/kg,0.29 mg/kg,0.18 mg/kg,
CCCc1[nH]c(O)nc1C(=O)c1ccc(SC)cc1,3 mg/kg,2.3 mg/kg,1.13 mg/kg,
Cc1c(C(=O)c2ccc(N(C)C)cc2)n(C(=O)C(C)C)c(=O)n1C(=O)C(C)C,>10 mg/kg,>10 mg/kg,2.45 mg/kg,
CSc1ccc(C(=O)c2c[nH]c(O)n2)cc1,1.05 mg/kg,,0.5 mg/kg,
Cc1[nH]c(O)nc1C(=O)c1ccc(F)cc1,>3 mg/kg,1.03 mg/kg,0.38 mg/kg,
Cc1[nH]c(O)nc1C(=O)c1ccccc1Cl,2.2 mg/kg,2.1 mg/kg,0.48 mg/kg,
COc1ccc(C(=O)c2c[nH]c(O)n2)cc1,1.85 mg/kg,3.1 mg/kg,0.78 mg/kg,
Cc1[nH]c(O)nc1C(=O)c1ccco1,3.3 mg/kg,0.72 mg/kg,1.05 mg/kg,
O=C(c1c[nH]c(O)n1)c1ccco1,4.3 mg/kg,4.2 mg/kg,1.84 mg/kg,
CCc1[nH]c(O)nc1C(=O)c1cccs1,1.45 mg/kg,1.6 mg/kg,0.41 mg/kg,
Cc1nc(O)[nH]c1C(=O)c1ccc(N2CCN(C)CC2)cc1,9.1 mg/kg,>10 mg/kg,>10 mg/kg,
CC(=O)n1c(C)c(C(=O)c2ccc(N(C)C)cc2)n(C(C)=O)c1=O,>3 mg/kg,>3 mg/kg,0.36 mg/kg,
CC(=O)n1c(C)c(C(=O)c2ccc(F)cc2)n(C(C)=O)c1=O,>8 mg/kg,2.5 mg/kg,1 mg/kg,
CSc1ccc(C(=O)c2[nH]c(=O)[nH]c2C)cc1 [ENOXIMONE],1.5 mg/kg,0.55 mg/kg,0.12 mg/kg,
CC(C)NCC(O)c1ccc(O)c(O)c1 (stereo not drawn) [ISOPROTERENOL],,,,Change (Canis familiaris [4]): -27%; Change (Canis familiaris [5]): 133%
CCCC(C)C1(CC)C(=O)NC(=O)NC1=O (stereo not drawn) [PENTOBARBITAL],,,,Heart rate (Canis familiaris [6]): 133 beats min-1; Cardiac contractile force (Canis familiaris [7]): 32.2 g; Left atrial pressure (Canis familiaris [8]): 12.1 mmHg; Cardiac output (Canis familiaris [9]): 613 mL/min; Stroke work (Canis familiaris [10]): 3 g; Stroke volume (Canis familiaris [11]): 4.6 mL
